INS promoter act: TRM-6 insulin promoter activation; TRM-6 cells (human fetal islet line), insulin promoter eGFP reporter, imaging; plate-scaled: unstimulated 0, stimulated control 100; activation, % at 2 µM; 130,000 tested, 0.81% active;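 active means activation at 2 µM above a set limit, confirmed on inspection of the cell images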;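 further: share of cells whose green reporter signal exceeds an intensity cutoff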
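Assay system: TRM-6 human fetal islet cells, insulin promoter–eGFP reporter; Also added: 0.75 µM tamoxifen as reporter inducer; Schedule: 15 h tamoxifen pre-treatment, 48 h compound treatment at 37 °C; Signal: fixed-cell fluorescence microscopy, eGFP plus Hoechst; Read-out: percent activation from GFP-positive cell fraction; Control set: stimulated and unstimulated wells.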
Starred values were filed as active, the others as inactive. The entries come from a sample that favours hits as a whole.

SMILES	INS promoter act
CCOC(=O)CNC(=S)N(Cc1ccc(C)cc1)Cc1ccc(C)o1	2.9
COc1cccc(C2Nc3ccccc3C(=O)N2O)c1O (centres undefined)	7.1
NC(=O)[C@@H]1CCCCNc2c(I)cc([N+](=O)[O-])cc2C(=O)N[C@@H](CCC(=O)O)C(=O)N[C@@H](CO)C(=O)N1	-60.0
CN(C)S(=O)(=O)c1ccc(-c2csnn2)s1	5.7
Cn1c(=O)c2c(ncn2CC(O)CNc2cccc(Cl)c2)n(C)c1=O (centres undefined)	6.7
O=C(CCCc1nc2ccccc2s1)NCc1ccccc1F	-6.7
Cc1cc(Nc2ccccc2)n(CCO)n1	542.9*
O=C1S/C(=C/c2ccc(N3CCOCC3)o2)C(=O)N1Cc1c(F)cccc1Cl	177.8*
N#Cc1ccc(OCC(=O)N/N=C(\CCC(=O)O)c2cccs2)cc1	136.4
CC(C)CN1C(=S)SC(C)(C)C1n1oc(=O)n(-c2ccc(Cl)cc2)c1=O (centres undefined)	7.7
CC(=O)Nc1ccc(N(C(=O)CNC(=O)c2cccs2)C(C(=O)NC(C)(C)C)c2ccccc2)cc1 (centres undefined)	4.8
CCN(C(=O)c1cn(C)c(=O)c2cc(OC)c(OC)cc12)c1ccccc1C	-81.0
CC(C)OC(=O)CN1C(=O)S/C(=C/c2ccc(N3CCCCC3)o2)C1=O	170.3*
Cc1nn(C)cc1C(C(=O)NC1CCCCC1)N(C(=O)c1cnccn1)c1ccc(Oc2ccccc2)cc1 (centres undefined)	0.0
Cc1cccc2cc(CN(Cc3ccco3)C(=O)c3cccs3)c(=O)[nH]c12	-3.4
COc1cc2c(cc1NC(=O)CCCN1C(=O)CCC1=O)oc1ccccc12	506.3*
Cc1cccc(NC(=O)CSc2nnc(Cn3cnc4ccccc43)o2)c1	104.8
N#Cc1c2c(nc(N)c1-c1ccccc1)CCCCC2	-9.3
c1ccc2nc3c(nc2c1)[nH]c1ccccc13	300.0*
COc1ccc(NC(=O)c2ccc([N+](=O)[O-])cc2[N+](=O)[O-])c(OC)c1	9.1
CN(C)C(=O)c1ccc(COc2ccccc2Br)o1	421.1*
Cc1nc(CC(C)C)cc(C(=O)N2CCCC(CNS(=O)(=O)c3cccs3)C2)n1 (centres undefined)	421.4*
Cc1cc(SCC(=O)c2cc(C)n(C)c2C)nc2ccccc12	0.0
O=S(=O)(NCc1cccnc1)c1ccc(Cl)c(Cl)c1	-8.6
O=C(NNC(=O)c1cccnc1SCc1cccc([N+](=O)[O-])c1)c1ccccn1	0.0
SMILES	INS promoter act
CN(C)/C=N/c1sc2c(c1C#N)CC(C)(C)NC2(C)C	271.4
Cc1nc2ccc([N+](=O)[O-])cc2s1	7.7
COCCCNC(=S)NNC(=O)c1ccccn1	0.0
O=c1c2ccccc2c(/C=N/NS(=O)(=O)c2ccccc2)c(O)n1-c1ccccn1	-6.7
O=C(CSCc1ccccc1)N1CCN(c2ccc(F)cc2)CC1	-4.3
COc1ccc(C2C(C(=O)OCC3CCCO3)=C(C)NC3=C2C(=O)CC(c2ccco2)C3)cc1O (centres undefined)	7.9
O=C(COC(=O)c1c[nH]c(=O)[nH]c1=O)NCc1ccccc1	-5.5
Cc1nnc(NC(=O)c2ccc(C)c(S(=O)(=O)N3CCCCCC3)c2)s1	1.8
Cc1ccc(C2CC(c3cccs3)=NN2C(=O)c2ccc(Br)o2)cc1 (centres undefined)	3.7
COC(=O)c1ccccc1NC(=O)CNC(=O)c1ccco1	0.0
O=C(CN(Cc1cccs1)C(=O)CNS(=O)(=O)c1ccc(F)cc1)NCc1ccco1	171.4*
O=C(CNC(=O)c1cccc(F)c1)N/N=C/c1ccc([N+](=O)[O-])s1	7.1
COCC(C)n1c(SCc2cc(=O)n3cc(C)ccc3n2)nc2ccccc2c1=O (centres undefined)	8.3
Cc1cc(C)c(OCC(=O)N/N=C/c2ccc3c(c2)OCO3)c(C)c1	-6.9
Cc1cc(NC(=O)/C=C/c2ccc(F)cc2)n(-c2nc3ccccc3[nH]2)n1	-9.7
O=C(NCc1ccccn1)c1ccc(Br)s1	528.6*
CCOC(=O)C(Oc1ccc2c(-c3ccccc3)cc(=O)oc2c1)c1ccccc1 (centres undefined)	-7.4
CC(C)(C)c1nc2ccccc2[nH]1	-79.7
COC(=O)CCSCC(=O)N1N=C(c2ccc(Br)cc2)CC1c1cccc(OC)c1OC (centres undefined)	386.7*
COC(CN1C(=O)C(O)=C(C(C)=O)C1c1ccccn1)OC (centres undefined)	-8.6
CN(C)S(=O)(=O)c1ccc(Oc2ccccc2)cc1	475.0*
CCCCN(C(=O)Cn1nnc2ccccc21)C(C(=O)NCCOC)c1ccccc1 (centres undefined)	218.9
CC1=C(CC/C(C)=N/NC(N)=S)C(C)(C)CCC1	176.2
Cc1cc(C)c(NC(=O)CN2CCN3CCCC3C2)c(C)c1 (centres undefined)	123.8
CCOc1ccccc1-n1c(SCC(N)=O)nc2ccccc2c1=O	2.8
SMILES	INS promoter act
CCNc1nc(NC(C)C)nc(OCC)n1	-72.2
C=CCn1c(SCCOc2ccc(OC)cc2)nnc1C(C)NC(=O)c1ccc(OC)cc1 (centres undefined)	9.7
Cc1cccc(OCc2nnc(SCC(=O)Nc3cccc(C(=O)N4CCOCC4)c3)o2)c1C	0.0
CCC(C)NS(=O)(=O)c1ccc(F)c(C(=O)Nc2c(F)cc(F)cc2Br)c1 (centres undefined)	142.9
Cc1ccc(F)c(NC=C2C(=O)OC(C)(C)OC2=O)c1	143.5
O=c1c(/C=C(\O)c2ccc(F)cc2)nc2ccccc2n1-c1ccccc1	127.6*
CCOC(=O)c1cc(C(C)(C)C)oc1CN	-7.4
Cc1ccc(NC(=O)N2N=C(c3ccc(F)cc3)CC2c2ccc(F)cc2)cc1 (centres undefined)	7.7
CCOC(=O)N1CCC(NC(=O)c2cc(S(=O)(=O)N3CCCCC3)ccc2F)CC1	-2.7
Cc1cc(C(=O)N[C@H](c2ccccc2)[C@@]2(C)C[C@@H]2[C@@H](C)C(=O)Nc2ccc3ccccc3c2)n(C)n1	9.5
COCc1ccc(CN2CCc3c([nH]c4ccccc34)C2C(C)(C)C)o1 (centres undefined)	231.3*
CCCn1ncc([C@@H]2C[C@H]3CN(Cc4cccc(Cl)c4)C(=O)[C@]34CCCN24)c1C	133.3
CCN(CC)S(=O)(=O)c1cccc(-c2n[nH]c(=S)n2/N=C/c2ccc(Br)cc2)c1	438.5*
COc1ccc(CNC(=O)CSc2nc3[nH]ncc3c(=O)n2-c2ccccc2Br)cc1	2.7
O=C(OC1C2CCC1C1CN(CCc3ccccc3)CC12)c1ccccc1 (centres undefined)	0.0
Cc1cccc(OCc2nnc(NC(=O)Cc3cccs3)s2)c1	144.4
Cc1nc2ccc(NC(=O)CCS(=O)(=O)c3ccc(Cl)cc3)cc2s1	8.3
Cc1ccc(OCCn2c(=S)[nH]c3c(N)ncnc32)cc1	6.7
O=C(NCc1ccco1)/C(=C/c1cccnc1)NC(=O)c1ccco1	4.2
O=C(NCCCCNC(=O)c1ccc(Br)s1)c1ccc(Br)s1	5.4
Cc1ccc2c(Cl)cc(Cl)c(OCC(=O)Nc3cc(C)on3)c2n1	3.3
O=C(NCc1cccnc1)c1nc(-c2ccc(C(F)(F)F)cc2)no1	300.0*
COC(=O)c1cn(C(=O)OC)c2ccccc12	225.9
CCOc1ccc(C(=O)N/N=C/c2cc(Cl)ccc2[N+](=O)[O-])cc1	5.9
Cc1cc(C(C)(C)C)oc1C(=O)NCCCNC(=O)c1oc(C(C)(C)C)cc1C	-9.5
O=S(=O)(c1ccc(NC(=S)NCCC(c2ccccc2)c2ccccc2)cc1)N1CCOCC1	4.8
CCCCOCCCNC(=O)c1ccc([N+](=O)[O-])c(C)c1	6.7
O=C(COC(=O)CNC(=O)c1ccccc1F)Nc1cccc(S(=O)(=O)N2CCCCCC2)c1	114.3
O=C(CSc1nnc(-c2ccco2)o1)NC1CCCCC1	0.0

Source: PubChem BioAssay (Columbia University Molecular Screening Center)
